Data as given in ChEMBL document CHEMBL4513216, “Probing the Open Global Health Chemical Diversity Library for Multistage-Active Starting Points for Next-Generation Antimalarials” (ACS Infect Dis, 2020).

assay: Toxicity liver stage against HepG2, at 10uM; type: cell-based; parameters: test concentration 10 uM, cell line HepG2-A16-CD81EGFP; conditions: human, HepG2-A16-CD81EGFP cells; read-out: INHIBITION
In short: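 Uninfected HepG2-A16-CD81EGFP cells, 3 × 10^3 per well, 1536-well, plated on prespotted compound at 10 μM final, parasite-free screening media added to match infected plates; puromycin 10 μM positive, DMSO 0.5% negative; run in parallel with 48 h PbLuc assay at 37 °C, 5% CO2; viability by CellTiter-Glo luminescence, normalized to controls.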

SMILES | cytotoxicity at 10 µM [%]
Cc1cccc(CN2C(=O)C[C@H]3[C@@H]2CCN3Cc2ccc(F)cc2)n1 | 2.2
CC(C)n1cnnc1CNC(=O)CCCOc1ccccc1Cl | -3.51
Cc1cc(NC(=O)C(C)C)n(-c2nc(C)c(C)c(=O)[nH]2)n1 | 43.1
O=C(O)c1c[nH]c2cc(NS(=O)(=O)c3ccc(Cl)cc3F)ccc12 | -1.2
O=C1NC2(CCN(CC3CC3)CC2)CC1c1ccccc1 (centres undefined) | -7.64
Cc1cccc(CN2CC3C[C@]3(NC(=O)c3cccc(F)c3)C2)n1 (some centres undefined) | -151
CC(C)NC(=O)[C@@H]1C[C@@H](N)CN1C(=O)CCSCc1ccccc1 | 0.719
Cc1nccn1Cc1nnc(C2CCCN(c3ncccc3F)C2)n1C (centres undefined) | -4.93
O=C(O)c1ccc(CC2CCN(Cc3ccc(-c4cc[nH]n4)o3)C2)cc1 (centres undefined) | 6.37
O=C(COCCOc1ccccc1)NC1CCN(c2ncccn2)CC1 | -4.9
COCCO[C@H]1CCN(C(=O)c2ccc[nH]2)[C@H]1Cc1ccncc1 | -5.46
CC(Cn1cccn1)NS(=O)(=O)Cc1ccc(F)cc1 (centres undefined) | 7.28
Cc1noc(C)c1CN1CCN(C(=O)CCn2cncn2)CC1 | 0.975
COCc1ccc(CNc2cnn(C(C)(C)C)c(=O)c2Cl)cc1 | 60.9
CC(C(=O)N1CCC(c2[nH]ncc2-c2ccccc2)CC1)n1cncn1 (centres undefined) | -0.815
Cc1nc(-c2ccsc2)sc1C(=O)N1CCn2c(C)nnc2C1 | -3.29
NS(=O)(=O)c1cc(C(=O)N2CCCC(n3ccnc3)C2)cs1 (centres undefined) | -11.3
COCc1noc(C2(c3ccc(Br)cc3)CCOCC2)n1 | -9.61
CSCC[C@H]1CN2CCC[C@H]2CN1Cc1coc2ccc(C)cc2c1=O | -1.04
NC(=O)c1cc2c(nc1CCOc1ccc(F)cc1)CCC2 | 4.22
Cc1cccc(NC(=O)c2[nH]nc(C(C)C)c2Br)n1 | -2.95
Cc1nc(C)n(CC2CCCN2Cc2nc(C3CC3)no2)n1 (centres undefined) | -12.5

SMILES | cytotoxicity at 10 µM [%]
Cc1noc(COCC(=O)N2CCCCC2c2nccs2)n1 (centres undefined) | 6.9
O=C(NCC(Cc1cccc(F)c1)N1CCCC1=O)c1ccc[nH]c1=O (centres undefined) | -2.42
CSc1cccc(CNC(=O)C2CC(=O)N(CCN(C)C)C2)c1 (centres undefined) | -4.15
COCc1noc(CN2CCCCC2CCc2cccs2)n1 (centres undefined) | 0.642
CSc1ccc(CNC2CCN(CCc3ccncc3)CC2)cc1 | -8.14
Cc1c(C(=O)N2CCOCC2)nnn1-c1ccc2ncccc2c1 | -4.87
OCCn1cc(CN2CCN(CCOCC(F)(F)F)CC2)cn1 | -10.7
CN1CCC2(CCN(S(=O)(=O)c3ccc(-c4cnco4)s3)CC2)C1 | -0.0395
CCOC(=O)c1coc(N2CCC(C(C)N3CCCC3)CC2)n1 (centres undefined) | -1.89
COC(=O)N1CCC(NC(=O)c2cc(S(N)(=O)=O)ccc2C)CC1 | -1.22
COCC(=O)N1CCN(C(C)c2ncc(-c3ccccc3)o2)CC1 (centres undefined) | 5.66
CCc1n[nH]c(C(=O)NCCn2ccnc2C)c1C | -9.29
O=C(c1ccc2[nH]ccc2c1)N1CCn2cnc(COCC3CC3)c2C1 | 5.22
Cc1ccn(-c2ccccc2NCc2cscn2)n1 | 13.2
COc1ccc(C)cc1S(=O)(=O)N[C@H]1CN(C(C)=O)C[C@@H]1C1CC1 | -3.64
CN(C)Cc1ccc(C2CCCCN2C(=O)c2ncccc2O)cc1 (centres undefined) | -6.59
O=c1[nH]c(N2CC(O)C2)nc2c1cnn2-c1ccccc1 | 1.92
Cc1nc(CN2CCCC(N(C)c3ccc(C#N)cn3)C2)no1 (centres undefined) | -6.76
CN(Cc1ccccc1O)C(=O)NC1CCCN(c2ncccn2)C1 (centres undefined) | -0.421
O=C(NC1CCCN(CCCc2ccccc2)C1)c1ccncc1 (centres undefined) | 0.524
CO[C@H]1CCN(C(=O)c2cc(C)on2)[C@H]1Cc1ccncc1 | 1.2
Cc1noc([C@H]2C[C@@H]3CCN(c4nnc(C)s4)C[C@H]3O2)n1 | 3.55

SMILES | cytotoxicity at 10 µM [%]
CCNC(=O)CCS(=O)(=O)Cc1ccn(-c2cccc(F)c2)n1 | 11.1
N#CC1C(=O)Nc2c(cnn2C2CCCC2)C12CCCCC2 (centres undefined) | 8.46
CCCOc1cccc(OCc2ccon2)c1 | -4.9
Cc1nc(CN2CC[C@H]3[C@@H]2CCC(=O)N3c2cnn(C)c2)cs1 | 11.3
Cc1noc(C)c1CN1CCc2cnn(C)c2C1COCC1CC1 (centres undefined) | 10.7
Cc1csc2c(N3CCC(NCCCc4ccncc4)CC3)ncnc12 | -1.54
COc1c(CNC(c2cccc(F)c2)c2nccn2C)c(C)nn1C (centres undefined) | -9.19
CC(CNC(=O)c1cnc[nH]1)Oc1ccc(Cl)cc1 (centres undefined) | -7.09
O=C(c1ccncc1)N1CC[C@@H]2CN(C3CCOCC3)CCO[C@@H]2C1 | -110
COc1ccc(Cl)cc1CS(=O)(=O)Cc1cc(C)on1 | 6.06
O=C(c1cc(-n2cnnn2)ccc1Cl)N1CCN(c2ccccc2)CC1 | 11.3
CN(CCCN1CCOCC1)[C@@H]1c2ccccc2C2(CCNCC2)[C@H]1O | -3.12
CC(=O)N1CCC(NCc2cccnc2N(C)Cc2ccccc2)CC1 | -14.1
c1coc(CN2CCO[C@H]3[C@H](OCC4CCCC4)CC[C@@H]32)c1 | 19.7
Cc1occc1CNC(=O)C1CCCN1C(=O)C1CC1 (centres undefined) | 7.98
CC1CCCN(C(=O)C2CCN(c3snc4ccccc34)CC2)C1 (centres undefined) | 10.1
CCNc1nc(C)c(C(=O)N2CCC(C(O)Cc3ccccc3)CC2)s1 (centres undefined) | 13.5
CCN1C(=O)C2(CCOCC2)c2cc(NC(=O)c3ccco3)ccc21 | -10.3
COc1ccc(C2CCCN2c2nnc(C)s2)c(OC)c1 (centres undefined) | 9.74
O=C(NCc1ccccc1)N1Cc2nc(COCC3CC3)oc2C1 | 8.67
CN1CCN(Cc2ccc(-c3ccc4[nH]ccc4c3)nc2)CC1 | -9.17
Fc1cccnc1O[C@@H]1CC[C@H]2[C@H]1OCCN2Cc1nccs1 | 4.93

SMILES | cytotoxicity at 10 µM [%]
COc1cccc(NC(=O)Cn2cc(-c3ccccc3)ncc2=O)c1 | -0.0638
CN1CCOC(CNCc2csc(C3CCCCC3)n2)C1 (centres undefined) | -8.57
O=C(NCC1CC1)C1=NOC2(CCN(S(=O)(=O)c3ccc(F)cc3)C2)C1 (centres undefined) | 3.25
CCCc1nc(CN2CCN(CC(O)c3ccccc3)CC2)no1 (centres undefined) | -2.89
CNC(=O)c1cc(NC(=O)NC(C)CCc2cccn2C)ccc1F (centres undefined) | -2.01
Cc1ccc(F)cc1C(=O)N1C[C@@H](CN2CCOCC2)[C@@H](CO)C1 | -6.2
Cn1ncc2c(N[C@H]3CCCC[C@@H]3O)nc(C(C)(C)C)nc21 | -21.5
COCCN1C(=O)[C@@H]2CC[C@H]1CN(S(=O)(=O)c1cccc(Cl)c1)C2 | 20.5
CC1=Nc2c(c(=O)[nH]n2C(C)C)C(c2ccccc2)S1 (centres undefined) | 5.53
O=C(NCc1ccccc1CN1CCCC1)Nc1nncs1 | 6.13
CCCc1nnc(NC2CCN(Cc3ccc(F)c(F)c3)CC2)o1 | -1.48
COc1ncc(C(F)(F)F)c(C(=O)O)c1Cl | 16.7
CCN(C)Cc1cccc(CNC(=O)NCCc2ccccn2)c1 | 2.8
O=C(CCn1ccc(=O)[nH]c1=O)N1CCC(Oc2ncccc2Cl)CC1 | 1.71
COCCO[C@H]1COCCN(C2CCN(C)CC2)C1 | 3.08
O=C(C1CCC1)N1CCO[C@@H]2CNC[C@@H]21 | 1.44
COc1ccc(C(NC(=O)NCc2nnc3n2CCC3)C2CC2)cc1 (centres undefined) | 11.7
Cc1n[nH]c(C)c1C1CCCN1C(=O)NC(C)(C)C (centres undefined) | -4.27
Fc1ccc(-c2n[nH]cc2-c2ccnc(NCCN3CCCC3)n2)cc1 | 9.05
CN1C[C@H]2CC[C@@H](C1)N(Cc1ccccc1OCCN1CCOCC1)C2 | -3
O=C(C1SCCc2sccc21)N1CCN(CCO)CC1 (centres undefined) | -19.8
CC(C)NC(=O)N1Cc2nccn2CC(COc2cccnc2)C1 (centres undefined) | 7.77

SMILES | cytotoxicity at 10 µM [%]
CCS(=O)(=O)N1Cc2nccn2CC(CN2CCCC2)C1 (centres undefined) | -124
Cc1ccsc1CNC(=O)c1ccc2c(c1)CCC(=O)N2 | 4.91
CN(CC(O)C1CC1)C(=O)Nc1ccc(F)c(-n2cccc2)c1 (centres undefined) | 2.2
Cc1cc(Br)ccc1NCc1ccc(C(=O)N(C)C)[nH]1 | 5.68
Cc1ccc2c(n1)N(CC(C)C)CCN(S(C)(=O)=O)C2 | -65.7
CCOCCn1nc(C)cc1C(=O)N1CCOCC(CO)C1 (centres undefined) | -20
COC(=O)c1ccc(C(=O)NCC2(O)CCOCC2)cc1 | -5.08
O=C(C1CCOCC1)N1CCO[C@H]2[C@@H](OCc3ccncc3)CC[C@@H]21 | 5.54
CN(C)C(=O)c1c[nH]nc1C1CCN(S(=O)(=O)c2ccc(Cl)cc2)CC1 | -4.9
Cc1nn(C)cc1-c1cc(C(F)(F)F)nc(NC2CCCCC2)n1 | 6.9
COCCC(=O)N1Cc2cnc(Cc3ccc(OC)cc3)nc2C1 | -0.641
CS(=O)(=O)NCc1nnc2n1CCN(Cc1ccncc1)C2 | -73.6
Cc1ccc(F)c(C(=O)N2CCN(S(C)(=O)=O)[C@@H](C)C2)c1 | -10.3
CCN(c1ccc(C(=O)NCCCN2CCOCC2)cc1)S(=O)(=O)CC | 1.34
Cn1cnc(S(=O)(=O)N2CCCc3c(F)cc(F)cc32)c1Cl | 0.333
O=C1CCC2(CCCN(C(=O)Cc3cccnc3)C2)N1 (centres undefined) | 6.88
COc1c(C2CCCN2C(=O)c2cccnc2N(C)C)c(C)nn1C (centres undefined) | -7.62
NC(=O)c1cnn2c1NCC(CNC1(c3ccccc3)CCC1)C2 (centres undefined) | -8.84
CCN1CCN(C(=O)NCCOc2ccc3c(c2)OCO3)CC1 | -4.59
O=C(CCOc1ccc(Cl)cc1)N1CCN(c2cnccn2)CC1 | -2.65
CC(C)CCn1ccc(NC2CCSC2)n1 (centres undefined) | 6.93
